Measured values: ChEMBL document CHEMBL3603743, “Design, synthesis and biological evaluation of saccharin-based N-hydroxybenzamides as histone deacetylases (HDACs) inhibitors” (Bioorg Med Chem, 2015)

Tests used:
[1] = biological target: Histone deacetylase (HDAC1 and HDAC2) (Homo sapiens, UniProt Q13547+Q92769); experiment: Inhibition of HDAC1/2 in human HeLa cells nuclear extracts using acetylated histone peptide as substrate after 30 mins by Color de Lys assay; type: cell-based
[2] = Antiproliferative activity against human KG1 cells after 48 hrs by MTT assay; type: functional, cell-based; details: KG-1, 48 h
PC-3 = experiment: Antiproliferative activity against human PC3 cells after 48 hrs by MTT assay; type: functional, cell-based; details: PC-3, 48 h
MDA-MB-231 [3] = experiment: Induction of apoptosis in human MDA-MB-231 cells assessed as late apoptotic cells at 1 uM after 24 hrs using Annexin V-FITC and propidium iodide staining by flow cytometry (reference value: 4.04%); type: functional
Method in brief: (§1)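 MDA-MB-231 cells (1.2 × 10⁵) exposed to compound for 24 h, then harvested and washed in PBS. Cells resuspended in Annexin V-FITC binding buffer, stained with Annexin V-FITC plus propidium iodide for 10 min at room temperature, held on ice and analysed by flow cytometry.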

MDA-MB-231 [4] = experiment: Induction of apoptosis in human MDA-MB-231 cells assessed as early apoptotic cells at 4 uM after 24 hrs using Annexin V-FITC and propidium iodide staining by flow cytometry (reference value: 2.60%); type: functional; method in brief: as §1
MDA-MB-231 [5] = experiment: Induction of apoptosis in human MDA-MB-231 cells assessed as total apoptotic cells at 1 uM after 24 hrs using Annexin V-FITC and propidium iodide staining by flow cytometry; type: functional; method in brief: as §1
MDA-MB-231 [6] = experiment: Antiproliferative activity against human MDA-MB-231 cells after 48 hrs by MTT assay; type: functional, cell-based; details: MDA-MB-231, 48 h
MDA-MB-231 [7] = experiment: Induction of apoptosis in human MDA-MB-231 cells assessed as late apoptotic cells at 4 uM after 24 hrs using Annexin V-FITC and propidium iodide staining by flow cytometry (reference value: 4.04%); type: functional; method in brief: as §1
MDA-MB-231 [8] = experiment: Induction of apoptosis in human MDA-MB-231 cells assessed as early apoptotic cells at 1 uM after 24 hrs using Annexin V-FITC and propidium iodide staining by flow cytometry (reference value: 2.60%); type: functional; method in brief: as §1

SMILES | IC50 [1] [µM] | further results
O=C(CCCCN1C(=O)c2ccccc2S1(=O)=O)NCc1ccc(C(=O)NO)cc1 | 3.4 | 
O=C(NO)c1ccc(CN2C(=O)c3ccc(NC(=O)c4ccccc4)cc3S2(=O)=O)cc1 | 0.38 | 
Cc1ccc(/C=C/C(=O)Nc2ccc3c(c2)S(=O)(=O)N(Cc2ccc(C(=O)NO)cc2)C3=O)cc1 | 1.297 | 
O=C(CCCCN1C(=O)c2ccccc2S1(=O)=O)Nc1cccc(C(=O)NO)c1 | > 5 | 
O=C(NO)c1ccc(CN2C(=O)c3ccc(I)cc3S2(=O)=O)cc1 | 1.335 | 
O=C(NO)c1ccc(CN2C(=O)c3ccc(NC(=O)c4ccc(-c5ccccc5)cc4)cc3S2(=O)=O)cc1 | > 5 | 
O=C(CCCCN1C(=O)c2ccc(I)cc2S1(=O)=O)Nc1ccc(C(=O)NO)cc1 | 0.305 | 
O=C(CCN1C(=O)c2ccc([N+](=O)[O-])cc2S1(=O)=O)Nc1ccc(C(=O)NO)cc1 | 2.02 | 
O=C(CCN1C(=O)c2ccccc2S1(=O)=O)NCc1ccc(C(=O)NO)cc1 | 2.79 | 
O=C(CCCCN1C(=O)c2ccc(-c3ccccc3)cc2S1(=O)=O)Nc1ccc(C(=O)NO)cc1 | > 5 | 
O=C(NO)c1ccc(CN2C(=O)c3ccc(-c4ccccc4)cc3S2(=O)=O)cc1 | 0.386 | 
O=C(CCCCCN1C(=O)c2ccccc2S1(=O)=O)NCc1ccc(C(=O)NO)cc1 | 2.65 | 
O=C(CCN1C(=O)c2ccc(-c3ccccc3)cc2S1(=O)=O)Nc1ccc(C(=O)NO)cc1 | 1.7 | IC50 [2]: 5.23 µM; IC50 (PC-3): 8.79 µM; Activity (MDA-MB-231 [3]): 7.49%; Activity (MDA-MB-231 [4]): 13.48%; Activity (MDA-MB-231 [5]): 16.76%; IC50 (MDA-MB-231 [6]): 3.45 µM; Activity (MDA-MB-231 [7]): 9.86%; Activity (MDA-MB-231 [8]): 9.27%
O=C(NO)c1ccc(CN2C(=O)c3ccc(NC(=O)c4ccc(F)cc4)cc3S2(=O)=O)cc1 | 0.646 | 
O=C(CCCN1C(=O)c2ccc(-c3ccccc3)cc2S1(=O)=O)Nc1ccc(C(=O)NO)cc1 | 1.51 | IC50 [2]: 11.6 µM; IC50 (PC-3): > 25 µM; IC50 (MDA-MB-231 [6]): 9.9 µM
O=C(CCCCCN1C(=O)c2ccc([N+](=O)[O-])cc2S1(=O)=O)Nc1cccc(C(=O)NO)c1 | > 5 | 
O=C(CCCCCCC(=O)Nc1ccccc1)NO [VORINOSTAT] |  | Activity (MDA-MB-231 [3]): 3.32%; Activity (MDA-MB-231 [4]): 7.1%; Activity (MDA-MB-231 [5]): 11.32%; Activity (MDA-MB-231 [7]): 7.66%; Activity (MDA-MB-231 [8]): 8%
O=C(Cc1ccccc1)Nc1ccc2c(c1)S(=O)(=O)N(Cc1ccc(C(=O)NO)cc1)C2=O | 0.53 | 
O=C(CCN1C(=O)c2ccccc2S1(=O)=O)Nc1ccc(C(=O)NO)cc1 | 0.3 | 
O=C(CCCN1C(=O)c2ccccc2S1(=O)=O)Nc1cccc(C(=O)NO)c1 | > 5 | 
O=C(CCCCCN1C(=O)c2ccccc2S1(=O)=O)Nc1cccc(C(=O)NO)c1 | > 5 | 
O=C(NO)c1ccc(CN2C(=O)c3ccc([N+](=O)[O-])cc3S2(=O)=O)cc1 | > 5 | 
O=C(NO)c1ccc(CN2C(=O)c3ccccc3S2(=O)=O)cc1 | 1.398 | 
O=C(CCN1C(=O)c2ccc(I)cc2S1(=O)=O)Nc1ccc(C(=O)NO)cc1 | 0.523 | 
O=C(CCN1C(=O)c2ccccc2S1(=O)=O)Nc1cccc(C(=O)NO)c1 | > 5 | 
O=C(CCCN1C(=O)c2ccc(I)cc2S1(=O)=O)Nc1ccc(C(=O)NO)cc1 | 0.419 | 
O=C(CCCN1C(=O)c2ccccc2S1(=O)=O)Nc1ccc(C(=O)NO)cc1 | 0.233 | IC50 (PC-3): > 25 µM; Activity (MDA-MB-231 [3]): 4.06%; Activity (MDA-MB-231 [4]): 4.7%; Activity (MDA-MB-231 [5]): 7.5%; IC50 (MDA-MB-231 [6]): 8.71 µM; Activity (MDA-MB-231 [7]): 5.35%; Activity (MDA-MB-231 [8]): 3.44%
O=C(CCCN1C(=O)c2ccc([N+](=O)[O-])cc2S1(=O)=O)Nc1ccc(C(=O)NO)cc1 | 1.66 | 
O=C(NO)c1ccc(CN2C(=O)c3ccc(NC(=O)c4ccc(C(F)(F)F)cc4)cc3S2(=O)=O)cc1 | 1.413 | 
COc1cc(C(=O)Nc2ccc3c(c2)S(=O)(=O)N(Cc2ccc(C(=O)NO)cc2)C3=O)cc(OC)c1OC | 1.71 | 
